The list is not random: actives were taken first. Their share in the collection is about 2.1%.
DNMT1 inh: inhibitors of human DNMT1; P26358; DNMT1 molecular beacon, Hinp1I cleavage, fluorescence; inhibition (reported as % activation of signal), % at 10 µM; hit rate 0.83% among 360,000; AID 588458; in the data active = inhibition above about 50%
SUMO1-SIM PPI: modulators of human SUMO1-mediated protein-protein interactions; SUMO1 binding to a labelled peptide, TR-FRET, 1 h; inhibition, % at 20 µM; hit rate 0.33% among 360,000; in the data active = inhibition above about 37%
Target sequence (P63165 whole entry, looked up): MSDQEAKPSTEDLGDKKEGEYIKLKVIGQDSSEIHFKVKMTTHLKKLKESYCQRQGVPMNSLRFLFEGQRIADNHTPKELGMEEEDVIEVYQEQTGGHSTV
STEP inh: inhibitors of human striatal-enriched phosphatase STEP; hit rate 0.25% among 360,000; P54829; AID 588621; recombinant STEP, OMFP fluorogenic substrate, fluorescence; inhibition, % at 20 µM;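 active = inhibition at 20 µM, scaled per plate between control wells, above about 37%, limit read from the data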
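medium = Bis-Tris buffer pH 6.0, 2.5 mM DTT, 0.005% Tween 20 | test system = STEP (striatal-enriched tyrosine phosphatase) enzyme, cell-free | measure = normalized % inhibition | compound dosing = 20 µM, 1% DMSO | also added = 25 µM OMFP | schedule = reaction 20 min, ambient temperature | measured by = fluorescence read at 480 nm ex / 540 nm em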
LMPTP block: blocks human LMPTP phosphatase | P24666 | recombinant LMPTP-A, OMFP fluorogenic substrate, fluorescence intensity | inhibition, % at 20 µM | hit rate 0.22% among 360,000;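 active = compounds that cut the enzyme signal by at least half of the control window in the single-dose screen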
Target sequence (P24666 whole entry, looked up): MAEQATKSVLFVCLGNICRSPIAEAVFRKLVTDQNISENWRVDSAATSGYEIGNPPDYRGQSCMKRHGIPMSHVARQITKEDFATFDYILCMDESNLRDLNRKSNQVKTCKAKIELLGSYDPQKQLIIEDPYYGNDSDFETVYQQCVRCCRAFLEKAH
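Assay system: LMPTP-A enzyme. Input: 0.625 nM LMPTP-A final. Probe or stimulus: 400 µM OMFP. Compound dosing: single 20 µM dose. Schedule: 50 min dark incubation at room temperature. Detection: fluorescence intensity of OMFP turnover product. Read-out: percent inhibition versus substrate-only and uninhibited controls. Benchmarks: no-enzyme low control, uninhibited high control.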
Scp1 inh: blocks human Scp-1 phosphatase activity; Q9GZU7; Recombinant Scp1, phosphopeptide, malachite green phosphate absorbance; inhibition, % at 20 µM; hit rate 0.88% among 340,000;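 active = inhibition above about 50% at 20 µM, limit read from the data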
Target sequence (Q9GZU7 76-261 limits assumed): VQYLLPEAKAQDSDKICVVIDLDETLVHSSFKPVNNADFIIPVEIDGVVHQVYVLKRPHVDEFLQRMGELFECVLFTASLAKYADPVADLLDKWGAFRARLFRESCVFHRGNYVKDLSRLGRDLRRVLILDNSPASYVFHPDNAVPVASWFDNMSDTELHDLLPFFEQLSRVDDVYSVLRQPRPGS
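System: truncated SCP-1 phosphatase (76-261aa); medium: Tris acetate buffer pH 5.5 with MgCl2 and Tween-20; incubation: 45 min room-temperature reaction, 5 min colour, 30 min stabiliser; compound: single 20 µM dose, 1% DMSO; reagent: Phosphorylated 17-residue peptide substrate; read-out: % inhibition at 20 µM; technique: colorimetric free-phosphate detection, absorbance 630 nm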
GRK2 inh: blocks RNA aptamer binding to human GRK2 | bead flow cytometry, FAM-aptamer displacement from GRK2 | inhibition of aptamer binding, % at 10 µM | hit rate 0.59% among 330,000;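 active = inhibition of aptamer binding above 40%, roughly 3 SD of noise, on plates passing a quality check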;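 note: median bead fluorescence of bound FAM aptamer so fluorescent compounds give negative values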
Each line names hits and unclear results; the compound was inactive in the other large screens.

O=C1Nc2ccc(Br)cc2/C1=N\N=C\C1=C(N2CCOCC2)C(=C/c2ccccc2)/CC1	Scp1 inh 64.5 (no result: GRK2 inh)
CN(C)S(=O)(=O)c1cccc(NC(=S)N/N=C/c2ccc(O)c(O)c2O)c1	LMPTP block 60.7 (no result: GRK2 inh)
Oc1ccc2ccccc2c1C=NC12CN3CCN(CN(C3)C1)C2	SUMO1-SIM PPI 54.4
O=C1C2CC=C(Cl)CC2C(=O)N1CCC[n+]1cccc2ccccc21 (stereo not given)	GRK2 inh 83.0
CCc1nn2c(=O)cc(COc3ccc(/C=C4\C(=N)N5N=C(CC(C)C)SC5=NC4=O)cc3)nc2s1	none (no result: DNMT1 inh, SUMO1-SIM PPI, STEP inh, LMPTP block)
O=C(NCCCN1CCCC1=O)C1CCN(S(=O)(=O)c2ccc(Cl)cc2)CC1	SUMO1-SIM PPI 38.3
CN(C)CCN1CCN(C2CN(Cc3cn(Cc4ccccc4C(F)(F)F)nn3)S(=O)(=O)C2)CC1 (stereo not given)	none (no result: Scp1 inh, GRK2 inh)
O=C(Nc1nc(-c2ccccc2)cs1)C1CCCN(S(=O)(=O)c2ccccc2)C1 (stereo not given)	SUMO1-SIM PPI 42.3
Cc1cc(C)c2c(n1)SCC(=O)N2CC(=O)Nc1ccc(F)cc1	none
O=C(CN1CCN(c2ccccc2F)CC1)c1ccc2cc[nH]c2c1	LMPTP block 67.3
CN(C)S(=O)(=O)c1cccc(-n2sc3ccccc3c2=O)c1	Scp1 inh 99.2
Cc1nc(N=Nc2ccc(O)cc2)n[nH]1	Scp1 inh 81.3
FC(F)(F)C1=Nc2cccc3cccc(c23)N1	DNMT1 inh 108.2, SUMO1-SIM PPI 117.2, LMPTP block 87.1 (no result: GRK2 inh)
CC(C)(C)NC(=O)COc1coc(CN2CCN(C(=O)c3ccco3)CC2)cc1=O	none
COc1ccc(N2CC(C(=O)NCc3nnnn3-c3ccc(C)c(C)c3)CC2=O)cc1 (stereo not given)	none
COc1ccc(C(=O)OCC(=O)NCCc2ccc(F)cc2)cc1S(=O)(=O)N1CCOCC1	none
O=c1c2ccccc2sn1-c1nccs1	Scp1 inh 96.5 (no result: GRK2 inh)
NS(=O)(=O)c1ccc(CCNC(=O)C(c2ccccc2)c2ccccc2)cc1	none
CC(C)CCCCCCCCCCCCC(=O)NCC(=O)NC1C(C)OC(Nc2ncnc3nc[nH]c23)C(O)C1O (stereo not given)	DNMT1 inh 93.8 (no result: GRK2 inh)
CC(=O)Nc1ccc(OC(=O)c2c(-c3ccccc3Cl)noc2C)cc1	SUMO1-SIM PPI 37.1
COc1ccc(C(=O)NC(=S)Nc2cccc3ncccc23)cc1[N+](=O)[O-]	SUMO1-SIM PPI 55.8
CCCN1CCc2c(sc(NC(=S)NC(=O)c3ccccc3)c2C#N)C1	LMPTP block 58.6
C=CCn1nnnc1-c1cc(Cl)cc(Cl)c1	none
CC(C)(C#CC(O)(c1ccccc1)c1ccccc1)N1CCCC1	none
Cc1ccc(-c2nn3c(C)nnc3s2)cc1NC(=O)c1ccc(-c2ccc(Cl)cc2Cl)o1	DNMT1 inh 65.9, STEP inh 93.4
COc1ccc(/C=C/C(=O)Oc2ccc(/C=N\NC(=O)c3ccc(F)cc3)cc2)cc1	none
CCN(CC(=O)Nc1c(F)cccc1F)C(=O)c1ccc(=O)n(C)n1	none (no result: GRK2 inh)
CC1CN(C(=O)COC(=O)[C@@H](NC(=O)c2ccccc2Cl)C(C)C)CC(C)O1 (stereo not given in full)	none
CCOC(=O)/C(C#N)=N/Nc1ccc(S(=O)(=O)N2CCc3ccccc32)cc1	GRK2 inh 82.0
CCN1/C(=C\C=C(C(C)=O)C(C)=O)Sc2ccccc21	none
CSc1ccc(S(=O)(=O)NCC(=O)OC2CCOC2=O)cc1[N+](=O)[O-] (stereo not given)	none
COc1ccc(CCn2c(=N)c(C(=O)NCc3ccco3)cc3c(=O)n4ccccc4nc32)cc1	LMPTP block 59.9
COc1ccc(C2=CC3=C(Br)C(=O)C(C)(O)C(=O)C3=CO2)cc1 (stereo not given)	SUMO1-SIM PPI 51.9
Cc1ccc(NC(=O)CSc2nc(N)cc(=O)[nH]2)cc1S(=O)(=O)N1CCCCC1	SUMO1-SIM PPI 38.9
CC(=O)c1cccc(NC(=O)C2Cc3c(-c4ccc(Cl)cc4)ccnc3O2)c1 (stereo not given)	none (no result: Scp1 inh, GRK2 inh)
